Source: ChEMBL document CHEMBL4689842, “EUbOPEN Chemogenomics Library wave 1” (2021)

Tested on: HEK-293T
Experiment: Multiplex assay against HEK293T;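 for Population Tubulin-Different-Phenotype (%): share of the cells with healthy nuclei that show this phenotype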
Assay type: toxicity, cell-based
Details: human
Procedure, shortened: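 Four dyes were applied at seeding to live cells: Hoechst33342, BioTracker Green Microtubule Cytoskeleton Dye, MitoTracker Red and Annexin V Alexa Fluor 680. Imaging after compound addition used a CQ1 microscope at 37°C and 5% CO2. CellPathfinder machine-learning gating then sorted cells into Hoechst high-intensity objects or normal cells, normal cells into healthy, pyknosed or fragmented nuclei, and pyknosed cells into mitotic or apoptotic, with tubulin, mitochondrial-mass and membrane-permeability phenotypes given as per cents of healthy-nucleus cells.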

[1] = 12 h, 1 µM, compound concentration 1 uM, replicate 1
[2] = 12 h, 1 µM, compound concentration 1 uM, replicate 2
[3] = 12 h, 10 µM, compound concentration 10 uM, replicate 1
[4] = 12 h, 10 µM, compound concentration 10 uM, replicate 2
[5] = 24 h, 1 µM, compound concentration 1 uM, replicate 1
[6] = 24 h, 1 µM, compound concentration 1 uM, replicate 2
[7] = 24 h, 10 µM, compound concentration 10 uM, replicate 1
[8] = 24 h, 10 µM, compound concentration 10 uM, replicate 2
[9] = 48 h, 1 µM, compound concentration 1 uM, replicate 1
[10] = 48 h, 1 µM, compound concentration 1 uM, replicate 2
[11] = 48 h, 10 µM, compound concentration 10 uM, replicate 1
[12] = 48 h, 10 µM, compound concentration 10 uM, replicate 2

Structure (SMILES): COc1cc2ncn(-c3cc(OCc4ccccc4C(F)(F)F)c(C(N)=O)s3)c2cc1OC [GW843682X]
- Population Apoptotic (%) [1]: 62%
- Population Fragmented Nuclei (%) [1]: 14%
- Population Healthy Nuclei (%) [1]: 44%
- Population Hoechst High Intensity Objects (%) [1]: 13%
- Population Membrane Permeable-Phenotype (%) [1]: 5%
- Population Mitochondria Different-Phenotype (%) [1]: 84%
- Population Mitotic Cells (%) [1]: 37%
- Population Normal (%) [1]: 86%
- Population Pyknosed Nuclei (%) [1]: 40%
- Population Tubulin-Different-Phenotype (%) [1]: 64%
- Total Cell Count [1]: 252
- Population Apoptotic (%) [2]: 25%
- Population Fragmented Nuclei (%) [2]: 4%
- Population Healthy Nuclei (%) [2]: 38%
- Population Hoechst High Intensity Objects (%) [2]: 2%
- Population Membrane Permeable-Phenotype (%) [2]: 11%
- Population Mitochondria Different-Phenotype (%) [2]: 34%
- Population Mitotic Cells (%) [2]: 74%
- Population Normal (%) [2]: 97%
- Population Pyknosed Nuclei (%) [2]: 56%
- Population Tubulin-Different-Phenotype (%) [2]: 47%
- Total Cell Count [2]: 208
- Population Apoptotic (%) [3]: 57%
- Population Fragmented Nuclei (%) [3]: 12%
- Population Healthy Nuclei (%) [3]: 54%
- Population Hoechst High Intensity Objects (%) [3]: 14%
- Population Membrane Permeable-Phenotype (%) [3]: 9%
- Population Mitochondria Different-Phenotype (%) [3]: 97%
- Population Mitotic Cells (%) [3]: 42%
- Population Normal (%) [3]: 85%
- Population Pyknosed Nuclei (%) [3]: 33%
- Population Tubulin-Different-Phenotype (%) [3]: 97%
- Total Cell Count [3]: 272
- Population Apoptotic (%) [4]: 31%
- Population Fragmented Nuclei (%) [4]: 11%
- Population Healthy Nuclei (%) [4]: 50%
- Population Hoechst High Intensity Objects (%) [4]: 4%
- Population Membrane Permeable-Phenotype (%) [4]: 11%
- Population Mitochondria Different-Phenotype (%) [4]: 88%
- Population Mitotic Cells (%) [4]: 68%
- Population Normal (%) [4]: 96%
- Population Pyknosed Nuclei (%) [4]: 38%
- Population Tubulin-Different-Phenotype (%) [4]: 99%
- Total Cell Count [4]: 250
- Population Apoptotic (%) [5]: 56%
- Population Fragmented Nuclei (%) [5]: 11%
- Population Healthy Nuclei (%) [5]: 39%
- Population Hoechst High Intensity Objects (%) [5]: 19%
- Population Membrane Permeable-Phenotype (%) [5]: 7%
- Population Mitochondria Different-Phenotype (%) [5]: 81%
- Population Mitotic Cells (%) [5]: 43%
- Population Normal (%) [5]: 80%
- Population Pyknosed Nuclei (%) [5]: 49%
- Population Tubulin-Different-Phenotype (%) [5]: 73%
- Total Cell Count [5]: 252
- Population Apoptotic (%) [6]: 24%
- Population Fragmented Nuclei (%) [6]: 5%
- Population Healthy Nuclei (%) [6]: 41%
- Population Hoechst High Intensity Objects (%) [6]: 4%
- Population Membrane Permeable-Phenotype (%) [6]: 3%
- Population Mitochondria Different-Phenotype (%) [6]: 43%
- Population Mitotic Cells (%) [6]: 75%
- Population Normal (%) [6]: 95%
- Population Pyknosed Nuclei (%) [6]: 53%
- Population Tubulin-Different-Phenotype (%) [6]: 65%
- Total Cell Count [6]: 205
- Population Apoptotic (%) [7]: 71%
- Population Fragmented Nuclei (%) [7]: 11%
- Population Healthy Nuclei (%) [7]: 57%
- Population Hoechst High Intensity Objects (%) [7]: 15%
- Population Membrane Permeable-Phenotype (%) [7]: 6%
- Population Mitochondria Different-Phenotype (%) [7]: 96%
- Population Mitotic Cells (%) [7]: 28%
- Population Normal (%) [7]: 84%
- Population Pyknosed Nuclei (%) [7]: 31%
- Population Tubulin-Different-Phenotype (%) [7]: 90%
- Total Cell Count [7]: 270
- Population Apoptotic (%) [8]: 57%
- Population Fragmented Nuclei (%) [8]: 14%
- Population Healthy Nuclei (%) [8]: 53%
- Population Hoechst High Intensity Objects (%) [8]: 3%
- Population Membrane Permeable-Phenotype (%) [8]: 3%
- Population Mitochondria Different-Phenotype (%) [8]: 95%
- Population Mitotic Cells (%) [8]: 42%
- Population Normal (%) [8]: 96%
- Population Pyknosed Nuclei (%) [8]: 32%
- Population Tubulin-Different-Phenotype (%) [8]: 96%
- Total Cell Count [8]: 264
- Population Apoptotic (%) [9]: 53%
- Population Fragmented Nuclei (%) [9]: 17%
- Population Healthy Nuclei (%) [9]: 31%
- Population Hoechst High Intensity Objects (%) [9]: 17%
- Population Membrane Permeable-Phenotype (%) [9]: 3%
- Population Mitochondria Different-Phenotype (%) [9]: 84%
- Population Mitotic Cells (%) [9]: 46%
- Population Normal (%) [9]: 82%
- Population Pyknosed Nuclei (%) [9]: 50%
- Population Tubulin-Different-Phenotype (%) [9]: 72%
- Total Cell Count [9]: 248
- Population Apoptotic (%) [10]: 55%
- Population Fragmented Nuclei (%) [10]: 7%
- Population Healthy Nuclei (%) [10]: 63%
- Population Hoechst High Intensity Objects (%) [10]: 2%
- Population Membrane Permeable-Phenotype (%) [10]: 13%
- Population Mitochondria Different-Phenotype (%) [10]: 36%
- Population Mitotic Cells (%) [10]: 44%
- Population Normal (%) [10]: 97%
- Population Pyknosed Nuclei (%) [10]: 29%
- Population Tubulin-Different-Phenotype (%) [10]: 67%
- Total Cell Count [10]: 220
- Population Apoptotic (%) [11]: 72%
- Population Fragmented Nuclei (%) [11]: 18%
- Population Healthy Nuclei (%) [11]: 46%
- Population Hoechst High Intensity Objects (%) [11]: 12%
- Population Membrane Permeable-Phenotype (%) [11]: 3%
- Population Mitochondria Different-Phenotype (%) [11]: 96%
- Population Mitotic Cells (%) [11]: 27%
- Population Normal (%) [11]: 87%
- Population Pyknosed Nuclei (%) [11]: 34%
- Population Tubulin-Different-Phenotype (%) [11]: 85%
- Total Cell Count [11]: 260
- Population Apoptotic (%) [12]: 59%
- Population Fragmented Nuclei (%) [12]: 7%
- Population Healthy Nuclei (%) [12]: 42%
- Population Hoechst High Intensity Objects (%) [12]: 4%
- Population Membrane Permeable-Phenotype (%) [12]: 7%
- Population Mitochondria Different-Phenotype (%) [12]: 92%
- Population Mitotic Cells (%) [12]: 40%
- Population Normal (%) [12]: 95%
- Population Pyknosed Nuclei (%) [12]: 50%
- Population Tubulin-Different-Phenotype (%) [12]: 92%
- Total Cell Count [12]: 247
